In the library only some 3.8% were active in any assay of this set; here they are far more common.
KCNQ1 act – potentiators or activators of human KCNQ1 potassium channel | B-score at 10 µM | CHO-K1 KCNQ1, thallium flux FluxOR fluorescence; hits give high values | P51787 | 310,000 compounds, 0.35% hits;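 active = fluorescence ratio B-score, a plate-corrected score, at least three library SD, with initial intensity B-score within 5 SD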
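Assay system: stable KCNQ1 CHO-K1 line; medium: assay buffer, equal DMSO in all wells; timing: 90 min dye loading and 20 min compound exposure, both at room temperature; technique: kinetic FluxOR thallium fluorescence, 10-s 1-Hz baseline, 110-s post-stimulus read; read-out basis: B score of baseline-normalized fluorescence ratio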
Kir21 inh – blocks the mouse Kir2.1 inward-rectifier potassium channel. B-score at 10 µM. 310,000 compounds, 0.85% hits. HEK293-Kir2.1, FluxOR thallium flux fluorescence; hits give low values. P35561. AID 1672;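 active = fluorescence ratio B-score at or below minus 3 SD of library scores, with starting-brightness B-score within 2 SD, cut at about -4.2 in these data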;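 also: channel flux triggered by added potassium and thallium sulfate stimulus; B-score of peak minus minimum fluorescence over baseline after thallium stimulus; more negative B-score means stronger Kir2.1 block with less thallium influx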
hERG rescue – compounds protecting human hERG from proarrhythmic drug block | Q12809 | CHO-hERG, FluxOR thallium flux, dofetilide IC70 present | activation (rescue from dofetilide block), less the hit threshold, % at 10 µM | 310,000 compounds, 0.51% hits;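 active = activation above the mean of controls blocked by dofetilide plus 5 SD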;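 also: thallium influx through hERG after potassium depolarization seen as dye fluorescence rise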
KCNK9 inh – inhibitors of human KCNK9 two-pore domain potassium channel; Q9NPC2; HEK293 KCNK9, FluxOR thallium flux fluorescence; hits give low values; B-score at 10 µM; 310,000 compounds, 1.2% hits; AID 488922;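 active = ratio B-score over 3 SD below the library mean, with starting fluorescence within 5 SD of its mean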;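 also: negative B-score means less thallium flux so channel inhibition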
KCNQ1 block – human KCNQ1 channel inhibition; 310,000 compounds, 1.3% hits; CHO-K1 KCNQ1, FluxOR thallium flux fluorescence; hits give high values; P51787; B-score at 10 µM;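 active = compounds whose thallium flux B-score, printed positive for inhibition, exceeds three library SD while starting fluorescence stays within three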;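 also: channel opened by potassium depolarization with thallium stimulus after 20 min compound exposure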
KCNK3 block – human KCNK3 channel inhibition, primary screen; O14649; CHO-KCNK3 thallium flux, FluxOR fluorescence; hits give low values; B-score at 10 µM; 340,000 compounds, 0.84% hits; AID 602410;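 active = B-score under library mean minus 4 SD, starting fluorescence ratio at most library mean plus 5 SD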;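 also: more negative B-score means stronger inhibition of thallium flux through KCNK3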
KCNK3 inh conf – human KCNK3 channel inhibition, confirmation assay; CHO-KCNK3 thallium flux, FluxOR fluorescence; 0% buffer, 100% carvedilol maximal block; shares compounds with KCNK3 block; 2,400 compounds, 99% hits; ratio percent of control, % at 10 µM;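 active = ratio percent of control, averaged over triplicates, above buffer control mean plus 5 SD, cut at about 64% in these data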;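 also: ratio is the fluorescence rise from min to max over baseline after thallium stimulus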
KCNK3 noninduced – counter-screen for KCNK3 inhibitors: effect in non-induced cells | shares compounds with KCNK3 block | non-induced KCNK3 parental cells, FluxOR thallium flux; hits give low values | thallium flux ratio (lower = more inhibition) at 10 µM | 2,400 compounds, 40% hits | AID 651747;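 active = thallium flux ratio, averaged over three wells, more than 5 SD below the buffer control mean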;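 also: host cells are CHO cells without KCNK3 induction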
Of the large screens only hits and unclear results are named; the others gave an inactive call (follow-up assays come after a bar, where shown).

COC(=O)[C@@H](CC(C)C)NS(=O)(=O)N(Cc1ccccc1)[C@@H](CC(C)C)C(=O)OC	none (no result: KCNQ1 act, Kir21 inh, hERG rescue, KCNK9 inh, KCNQ1 block)
COc1ccc(N=Cc2sc(O)c3ccccc23)cc1	none
COc1cccc(/C=C2\SC(=O)N(CCC(=O)N3CCCCC3CCO)C2=O)c1 (centres undefined)	KCNK3 block -11.1 | KCNK3 inh conf 77.7 | KCNK3 noninduced inactive
COc1ccccc1N1CC(C(=O)Nc2ccccc2N2CCCC2)CC1=O (centres undefined)	none
COc1cccc2cc(C(=O)C3=C(O)C(=O)N(CCN(C)C)C3c3ccc(Cl)cc3)oc12 (centres undefined)	none
Cc1ccc(C)c(NS(=O)(=O)c2cc(C(=O)NCCSC3CCCCC3)ccc2C)c1	KCNK9 inh -7.9, KCNK3 block -10 | KCNK3 inh conf 110 | KCNK3 noninduced inactive
COc1cccc(O)c1CN1CCC(C(=O)Nc2ccc(-c3cccc(C)c3)cc2)CC1	KCNQ1 block 6, KCNK3 block -11 | KCNK3 inh conf 125 | KCNK3 noninduced inactive
CC(C)c1nc(C(=O)N2CCc3c([nH]c4ccccc34)C2c2ccccn2)cs1 (centres undefined)	none
CCOC(=O)Nc1nnc(-c2ccccc2OC)s1	none
CCCCN1CN(S(=O)(=O)c2ccc(OC)cc2)c2nc3ccccc3nc21	KCNK3 block -8.89 | KCNK3 inh conf 90.3 | KCNK3 noninduced inactive
Oc1cccc(-c2nc3ccc4ccccc4c3c3c2CCC3)c1	KCNK3 block -19 | KCNK3 inh conf 111 | KCNK3 noninduced 0.15
O=C(Nc1nc(-c2ccccc2)cs1)NC1CCCCC1	none
CCOC(=O)N1CCN(CC(O)COc2ccccc2[N+](=O)[O-])CC1 (centres undefined)	none
Oc1[nH]c2ccccc2c1N=Nc1ccccn1	none (no result: KCNQ1 act, Kir21 inh, hERG rescue, KCNK9 inh, KCNQ1 block)
Cc1nn(C(C)(C)C)c(OC(=O)c2cccs2)c1S(=O)(=O)c1ccccc1	KCNK3 block -10 | KCNK3 inh conf 117 | KCNK3 noninduced 0.15
CCOc1ccccc1NC1=C(Cl)C(=O)N(Cc2ccccc2)C1=O	KCNK3 block -8.84 | KCNK3 inh conf 116.7 | KCNK3 noninduced 0.153
CCOC(=O)c1sc2nc(C)nc(N3CCCCC3C)c2c1C (centres undefined)	KCNK3 block -8.8 | KCNK3 inh conf 90 | KCNK3 noninduced 0.15
CC1=C(C(=O)OC(C)C)C(c2ccc(C)o2)C(C(=O)OC(C)C)=C(C)N1	KCNK3 block -9.4 | KCNK3 inh conf 113 | KCNK3 noninduced 0.14
COc1ccc(CCn2c(-c3ccc(OC)cc3)nc3c(c(=O)c4ccccc4n3C)c2=O)cc1	none
O=S(=O)(c1cc(Br)ccc1Br)N1CCCCCC1	KCNK3 block -11 | KCNK3 inh conf 128.7 | KCNK3 noninduced 0.137
COc1ccc(Cl)cc1NC(=O)CN(C)C(=O)c1cc(-c2ccncc2)nc2ccccc12	KCNK3 block -9.2 | KCNK3 inh conf 120 | KCNK3 noninduced 0.14
COCCn1c(=NC(=O)C2COc3ccccc3O2)sc2cc(S(N)(=O)=O)ccc21 (centres undefined)	none
CN1CCN(c2ccccc2NC(=O)c2ccc([N+](=O)[O-])cc2Cl)CC1	none
Cc1cccc(N=c2oc3cc(O)ccc3cc2C(N)=O)c1	KCNK3 block -8.75 | KCNK3 inh conf 112.7 | KCNK3 noninduced inactive
CCOC(=O)c1c(NC(=O)CSc2nnc(CNc3ccc(Cl)cc3)o2)sc(C)c1C	KCNK3 block -9.6 | KCNK3 inh conf 90 | KCNK3 noninduced inactive
CCCCCCCOC(=O)c1ccc(OC(=O)c2cccnc2)cc1	KCNK3 block -9.4 | KCNK3 inh conf 136 | KCNK3 noninduced 0.14
CN(C)S(=O)(=O)n1cc(/C=C(\NC(=O)c2ccccc2Cl)C(=O)N2CCOCC2)c2ccccc21	none
COc1ccc(N=Cc2c(O)c3ccccc3n2C(C)=O)cc1	KCNK3 block -13 | KCNK3 inh conf 143 | KCNK3 noninduced 0.098
CC(=O)OC1C(N2CCCCC2)c2c(ccc(/C=C/C(=O)N3CCCCC3)c2O)OC1(C)C (centres undefined)	none
C/C(=N\N=C1\NC(=O)C(Cc2ccccc2)S1)c1ccccc1 (centres undefined)	KCNK3 block -10.3 | KCNK3 inh conf 102.7 | KCNK3 noninduced 0.157
COc1ccc(NC(=O)c2cccc(OC(F)F)c2)cc1Cl	none
Cc1cccc2nc(CSCc3ccco3)cn12	none
CSc1ccccc1NC(=O)Nc1ccc(F)c(Cl)c1	none
CCc1c(C)nc2ccc(Br)cc2c1SCCC#N	none
COc1cc(C)ccc1OCCOc1cc(C)ccc1Cl	KCNK3 block -8.7 | KCNK3 inh conf 88 | KCNK3 noninduced inactive
CC(=O)c1cc(C(=O)Nc2ccc3ccccc3c2)c(C)o1	KCNK3 block -11 | KCNK3 inh conf 53 | KCNK3 noninduced inactive
Clc1cccc(CN2CCc3c([nH]c4ccccc34)C2)c1	none
CCCCCCc1cc2cc(-c3nnc(-c4ccccc4O)o3)c(=O)oc2cc1O	none
COc1ccc(NC(=O)CSc2nccn2Cc2ccco2)cc1OC	none
O=C(Nc1cccc2cccnc12)c1ccc(Cl)cc1	KCNK3 block -8.9 | KCNK3 inh conf 103 | KCNK3 noninduced inactive
CCN(c1ccccc1)S(=O)(=O)c1ccc(OC)c(NC(=O)COc2ccc(C(C)=O)cc2)c1	none
O=C1OC(c2ccccc2)(c2ccc3cc(O)ccc3c2)c2ccccc21 (centres undefined)	KCNK3 block -16.4 (no result: KCNQ1 act, Kir21 inh, hERG rescue, KCNK9 inh, KCNQ1 block) | KCNK3 inh conf 128.3 | KCNK3 noninduced 0.113
CCn1c(SCC(=O)Nc2cccc(F)c2)nc2c(c1=O)SC(C)C2 (centres undefined)	KCNK3 block -8.9 | KCNK3 inh conf 88 | KCNK3 noninduced inactive
Cn1c(=O)c2c(nc(CN3CCOCC3)n2CC(O)CO)n(C)c1=O (centres undefined)	none
Cc1ccc([N+](=O)[O-])c(OCCCN2CCC(Cc3ccccc3)CC2)c1	Kir21 inh -9.9, KCNQ1 block 7, KCNK3 block -8.8 | KCNK3 inh conf 119 | KCNK3 noninduced 0.13
Cc1ccc(NC(=O)C(=O)c2c(-c3ccccc3)cc3ccccn23)cc1S(=O)(=O)N1CCOCC1	KCNK3 block -10 | KCNK3 inh conf 113 | KCNK3 noninduced inactive
Cc1ccc(NC(=O)C2CCN(c3ncnc4sc(C)c(C)c34)CC2)cc1S(=O)(=O)N(C)C	none
C/C(=N\NC(=S)NCCc1ccccc1)c1ccc(C#N)cc1	none
O=C(Nc1ccc(Cl)cc1)Nc1cc([N+](=O)[O-])ccc1F	none
O=C(Nc1ccc2nc(-c3cccs3)[nH]c2c1)c1ccco1	KCNK3 block -10 | KCNK3 inh conf 81 | KCNK3 noninduced inactive
COc1ccc2nc(NC(=S)N(C)C)sc2c1	none
CCN(CC)CCNC(=O)c1ccc(NC(=O)c2cn(-c3ccc(F)cc3)nc2-c2cccc(OC)c2)cc1	Kir21 inh -5.5, KCNQ1 block 11, KCNK3 block -9 | KCNK3 inh conf 111 | KCNK3 noninduced 0.15

Source: PubChem BioAssay (Johns Hopkins Ion Channel Center)
